This data set can be described thus: Toxicity liver stage against HepG2, at 10uM. The data set is classed as cell-based. Set-up: test concentration 10 uM, cell line HepG2-A16-CD81EGFP. The settings on record: human, HepG2-A16-CD81EGFP cells; read-out: INHIBITION
The gist of the method: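 Uninfected HepG2-A16-CD81EGFP cells, 3 × 10^3 per well, 1536-well, plated on prespotted compound at 10 μM final, parasite-free screening media added to match infected plates; puromycin 10 μM positive, DMSO 0.5% negative; run in parallel with 48 h PbLuc assay at 37 °C, 5% CO2; viability by CellTiter-Glo luminescence, normalized to controls.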
For the compound `Cc1nn(C(C)C)c(C)c1NC(=O)Nc1cccnc1N1CCCC1`, the cytotoxicity at 10 µM is -5.79%.
The result for `CCS(=O)(=O)N1CC(=O)N(CCCc2ccccc2)CC(O)C1` (stereo unspecified) reads -5.64%; that for `Cc1occc(=O)c1OCc1noc(C(=O)NCC(C)C)n1`, 6.43%.
The result for `COc1ccc(NC(=O)Cn2c(=O)nc(N)c3cc(C)sc32)cc1` reads 2.31%; that for `Cc1ccc(C(=O)Nc2nnc(CC(C)C)s2)c(-n2cnnn2)c1C`, -147%; that for `COc1cccc(CNC(=O)CC2CSc3nc(C)c(C)c(=O)n32)c1` (stereo unspecified), -4.31%.
The result for `COCC(=O)Nc1cnc(N2CCOCC2)nc1` reads -10.7%; that for `COc1ccccc1C(=O)N1CCC(Oc2ccc(C#N)cn2)CC1`, 5.54%.
As to `COc1cc(C2CC(=O)Nc3c2c(=O)[nH]n3C2CCCC2)ccc1O` (stereo unspecified), the cytotoxicity at 10 µM was -1.37%.
The result for `Cc1nn(Cn2ccc(C(=O)N3CCCCCC3)n2)c(C)c1Cl` reads 0.781%; that for `Cc1nn(C)cc1-c1cc(C(F)F)nc(NC2CCCCC2)n1`, 1.84%.
The result for `O=C1CC(c2cccnc2)c2c(sc3c2CCCC3)N1` (stereo unspecified) reads 8.75%.
Consider `Cc1cnc(C(=O)N2CCN(c3ncc4c(n3)CCOC4)CC2)cn1`, for which the cytotoxicity at 10 µM was found to be 4.91%.
Take `O=C(c1cnc(O)c(Cl)c1)N1CCCC(c2nccs2)C1` (stereo unspecified): the cytotoxicity at 10 µM is 3.63%.
The result for `Nc1nc(N)c2c(n1)OC1(CCN(C(=O)CC3CCCCN3)CC1)C2` (stereo unspecified) reads -0.24%; that for `CCN(CC)C1CCN(C(=O)NCc2cccc(-n3cccn3)c2)C1` (stereo unspecified), 5.79%.
As for `CC(Cc1ccc(Cl)cc1)N(C)C(=O)NCCS(C)(=O)=O` (stereo unspecified), the figure is 0.606%.
As for `COCCS(=O)(=O)Cc1nnnn1-c1ccccc1`, the figure is -9.4%.
Turning to `COCCCSc1ccc(NCc2cscn2)cc1`, the cytotoxicity at 10 µM was determined as 6.43%.
As for `Cc1ccc(C)c(Oc2ccc(CNC(=O)C3CCS(=O)(=O)C3)cn2)c1` (stereo unspecified), the figure is -3.98%.
As for `O=C(Nc1cccc(C(F)(F)F)c1)C1CC(=O)N(Cc2ccccn2)C1` (stereo unspecified), the figure is -0.505%.
The result for `CC(C)CCC(=O)N1CCCC1c1nnc2n1CCCCC2` (stereo unspecified) reads -8.88%.
Consider `CN(Cc1ccsc1)C(=O)Nc1cccc(N2CCOC2=O)c1`, for which the cytotoxicity at 10 µM was -12.9%.
The result for `FC(F)c1nnc2ccc(N3CCC4(CCCCC4)C3)nn12` reads 1.47%.
As for `Cc1cc(-n2cncn2)ccc1C(=O)N(C)CC(F)(F)C(F)(F)F`, the figure is -10.3%; as for `CCCNC(=O)CCc1ccnc2ccccc12`, 5.25%; as for `Cc1nc(C)n(CC2CCCN2c2ncnc3c2CCC3)n1` (stereo unspecified), 8.03%.
The result for `Cc1noc(C)c1CN(C)C(=O)C1(N)CCCCC1` reads 6.67%; that for `CC(C)OCCN1CCC(Nc2ccc(C#N)cc2F)CC1`, -4.94%.
On to `Cn1cc(C(=O)NC2CCCC2)c(-c2cccnc2)n1`, for which the cytotoxicity at 10 µM was determined as 10.3%.
As for `O=C1C(N2CCN(c3ccccc3Cl)CC2)CCN1C1CCOCC1` (stereo unspecified), the figure is -0.455%; as for `CN(C)C(=O)Cn1ccc2cc(NC(=O)N3CCSCC3)ccc21`, 5.25%.
The result for `Cn1cc(C2NC3(CCCC3)C(=O)N2CC2CC2)c(=O)n(C)c1=O` (stereo unspecified) reads 6.93%.
As for `Cc1cnc(CN2CCC(N(C)Cc3nnc(C4CC4)n3C)C2)cn1` (stereo unspecified), the figure is -2.31%.
Take `c1c(CN2CCOCC2)nc2n1CCN(C1CCOCC1)C2`: the cytotoxicity at 10 µM was 0.997%.
The result for `CC(C)c1nccc([C@@H]2C[C@@H]3CCN(Cc4ccoc4)C[C@H]3O2)n1` reads -7.47%; that for `Cn1cc(-c2nnn3c2COC(CNCc2cccnc2)C3)cn1` (stereo unspecified), 0.824%; that for `CS(=O)(=O)NCc1cn2c(n1)CN(C(=O)c1ccc[nH]1)CC2`, 5.69%.
In the case of `CC(=O)Nc1ccc2nc(-c3nccn3C[C@@H]3CCCO3)ccc2c1`, the cytotoxicity at 10 µM was -8.18%.
Regarding `O=C1CCC(C(=O)N2CCC(Cn3cc(C4CCCC4)nn3)CC2)=NN1`, the cytotoxicity at 10 µM is 5.14%.
With `Cc1nccc(N2CCC(=O)N(CC3CC3)C(C(C)C)C2)n1` (stereo unspecified), the cytotoxicity at 10 µM was -0.232%.
The result for `NC(=O)c1cc2c(nc1Oc1ccccc1CN1CCCCC1)CCC2` reads 3.71%; that for `CC(C)c1ncc(CN2C[C@@H](CN3CCCCC3)[C@@H](CO)C2)cn1`, -10.2%; that for `O=C(NCCO)c1coc(CN2CCN(c3ccccc3F)CC2)n1`, -11.2%.
As for `CCCc1ccc2oc(C(=O)N3CCCN(C)CC3)c(C)c2c1`, the figure is -8.3%; as for `O=C(CCc1ccccc1)C1CCCN(Cc2cncn2C2CC2)C1` (stereo unspecified), -7.12%; as for `c1cc(-c2cnccn2)cc(-c2ccn(CCCN3CCCCC3)n2)c1`, -2.15%.
The result for `CN(C)c1nc(NCCc2cnccn2)ncc1F` reads 5.56%; that for `Cc1cc(C)n2nc(C(=O)N3CCCC4(CNC(=O)O4)C3)cc2n1` (stereo unspecified), 9.48%.
In the case of `Cc1ccccc1N1CCCN(C(=O)CCc2ccncc2)CC1`, the cytotoxicity at 10 µM is -9.88%.
As for `Cc1nc(N(C)C)ncc1C(=O)NCCCn1nccc1C1CC1`, the figure is 9.53%.
The result for `Fc1ccccc1CN1CCCN(c2ncnc3[nH]ccc23)CC1` reads -5.86%; that for `O=C(NC1CCNCC1)C1(N2CCCCC2)Cc2ccccc2C1`, -5.47%; that for `Cc1ccc(C)c(NC(=O)N2CCC3(CC2)NC(=O)CC3C(=O)O)c1` (stereo unspecified), 4.9%.
As for `Cc1ccccc1OCCC(=O)N1CCc2nc(C)n(C)c(=O)c2CC1`, the figure is -0.852%; as for `COCCCC1(CO)CCCN(Cc2cccc(C#N)c2)C1` (stereo unspecified), 4.16%; as for `COc1ccc(C(C(=O)O)N(C)Cc2c(C)nn(C)c2C)c(C)c1` (stereo unspecified), 7.47%.
Regarding `Cc1n[nH]c(C)c1CC(=O)N1CC[C@@](C)(O)[C@@H](Cc2ccccc2)C1`, the cytotoxicity at 10 µM amounted to 5.94%.
As for `CCOCC(=O)N1CCC(C2CCN(Cc3ccc(Cl)cc3)C2)CC1` (stereo unspecified), the figure is -9.15%.
As for `Cc1nnc(CN2CCCC(CCc3ccccc3C(F)(F)F)C2)o1` (stereo unspecified), the figure is 3.67%; as for `CCCc1nnc(N2CCCC(c3nnc(Cn4ccnc4)n3C)C2)s1` (stereo unspecified), -0.391%.
As for `CCc1ccc(C2CC(=O)Nc3n[nH]cc32)o1` (stereo unspecified), the figure is 0.0773%.
Turning to `Cc1cc(CNCc2c(C)n(CC(C)C)c3ccccc23)[nH]n1`, the cytotoxicity at 10 µM is -1.63%.
As for `CC(C)N1CCCC(C(=O)N2CCc3c(nc(CC4CC4)[nH]c3=O)C2)C1` (stereo unspecified), the figure is -7.41%; as for `CCS(=O)(=O)N1CCC(c2nnc(CN3CCCCC3)n2C)CC1`, -6.03%; as for `CC(=O)NCC(=O)N1CCC(C2CCN(Cc3ccc(Cl)cc3)C2)CC1` (stereo unspecified), -9.12%.
Consider `CCc1cc(O)nc(C2CCCN2C(=O)c2cc(C)no2)n1` (stereo unspecified), for which the cytotoxicity at 10 µM was 2.69%.
The result for `NC(=O)CC1CCN(C(=O)c2cccn2Cc2cccs2)CC1` reads -7.19%.
As for `CN(Cc1ccccc1)CC(O)Cn1cnc2c(Cl)cc(Cl)cc2c1=O` (stereo unspecified), the figure is -2.34%; as for `NC(=O)c1cc(C2CCCN(CCOc3ccc(F)cc3)C2)n[nH]1` (stereo unspecified), -7.92%.
For the compound `CCc1nc(CC(=O)N2CCn3c(C)nnc3C2)cs1`, the cytotoxicity at 10 µM is -9.57%.
As for `Cc1cc(C)c(CNC(=O)NCC2CCCOC2)c(=O)[nH]1` (stereo unspecified), the figure is -8.19%.
As for `CCCc1noc(CN2CCCCC2Cn2cncn2)n1` (stereo unspecified), the figure is 4.84%; as for `Cc1nn(C)c(N2CCOCC2)c1CNCc1cscn1`, -8.07%; as for `COCc1ccc(C(=O)N2CCCN(Cc3cscn3)CC2)cc1`, -3.07%.
As for `CC(=O)N(Cc1noc(C)n1)C1CCN(Cc2ccc(C#N)cc2)C1` (stereo unspecified), the figure is -3.66%; as for `CNc1cc2c(nn1)CCN(C(=O)c1ccc3c(c1)CCC3)C2`, 3.15%; as for `CCc1csc(C2CCCN(C(=O)c3c[nH]c(C)n3)C2)n1` (stereo unspecified), -9.03%.
In the case of `Cn1cc(CCC(=O)N2CCN(Cc3ccncc3)CC2)cn1`, the cytotoxicity at 10 µM was -6.64%.
The result for `CCc1nc(C2CCCN(C(=O)c3cccc4cn[nH]c34)C2)no1` (stereo unspecified) reads -3.73%; that for `O=C(COc1ccc2c(c1)CCC2)NS(=O)(=O)c1cncc(Br)c1`, -5.82%.
As for `CCOc1ccccc1OC1CCN(C(=O)c2nc(=O)[nH][nH]2)CC1`, the figure is -9.75%.
As for `CCn1ccnc1CN1CCN(CCOc2ccccc2OC)CC1`, the figure is -8.83%.
Consider `COC(=O)c1ccc(N2CCN(C(=O)c3ccncc3)C(C)C2)cc1` (stereo unspecified), for which the cytotoxicity at 10 µM was -6.38%.
Turning to `CN(CCCc1ccccc1)Cc1nc2c(cnn2C)c(=O)[nH]1`, the cytotoxicity at 10 µM was -9.56%.
For the compound `Cc1nn(C)c(N(C)C)c1CNC(C)c1cccc(OC(C)C)c1` (stereo unspecified), the cytotoxicity at 10 µM is -7.76%.
As for `CN1CCC/C1=N\S(=O)(=O)c1ccc(NC(=O)CCc2cccs2)cc1`, the figure is -8.55%; as for `O=C(NCCc1ccn(-c2ccccc2)n1)N1CCC1`, -0.361%; as for `Cc1cc(CN2CCOC(CN(C)c3cccnn3)C2)no1` (stereo unspecified), 8.23%.
Turning to `O=C(NC1CC1)[C@@H]1CCO[C@@H]2CCN(CCc3ccccc3)C[C@@H]21`, the cytotoxicity at 10 µM came out at 3.6%.
As for `c1ccc([C@@H]2CN(Cc3ccncc3)C[C@H]2c2cc[nH]n2)cc1`, the figure is -0.189%; as for `N#Cc1ccc(C(=O)N2CC[C@H]3[C@H]2CCN3CC2CC2)cc1`, -9.87%; as for `Cc1cccc(CN2CCc3nnc(CO)n3CC2)n1`, 6.41%.
As for `COCC(=O)N1CCC2(CCN(Cc3cccnc3)C2)CC1`, the figure is -2.42%; as for `CC1c2ncc(CN3CCN(C)CC3)n2CCN1Cc1ccsc1` (stereo unspecified), 6.58%.
The result for `CCN1CCOCC2(CCCN(C(=O)c3ccncc3F)C2)C1` (stereo unspecified) reads -3.16%.

For the origin of these results see ChEMBL document CHEMBL4513216, “Probing the Open Global Health Chemical Diversity Library for Multistage-Active Starting Points for Next-Generation Antimalarials” (ACS Infect Dis, 2020).
